Laboratory results reported in ChEMBL document CHEMBL3352338, “Development and biological evaluation of potent and selective c-KIT(D816V) inhibitors” (J Med Chem, 2014).
Activity calls are given as the source filed them. The rule behind the calls is not given here.

Experiments:
[1] = Antiproliferative activity against human HMC-1.2 cells carrying V560G, D816V mutant assessed as cell growth inhibition by MTT assay; format: functional, cell-based
Method in brief: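 Cell viability by MTT assay in imatinib-resistant HMC-1.2 human mast cells (V560G, D816V), 48 h exposure across a range of concentrations.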

[2] = target: Mast/stem cell growth factor receptor Kit (Homo sapiens, UniProt P10721); details: 5 uM
[3] = target: ALK tyrosine kinase receptor (Homo sapiens) (UniProt Q9UM73); assay: Inhibition of ALK (unknown origin) at 1 uM by KINOMEscanning assay relative to control; values are per cent of control
[4] = target: Focal adhesion kinase 1 (Homo sapiens) (UniProt Q05397); assay: Inhibition of FAK (unknown origin) at 1 uM by KINOMEscanning assay relative to control; values are per cent of control
[5] = target: RAC-beta serine/threonine-protein kinase (Homo sapiens) (UniProt P31751); assay: Inhibition of AKT2 (unknown origin) at 1 uM by KINOMEscanning assay relative to control; values are per cent of control
[6] = target: Receptor-type tyrosine-protein kinase FLT3 (Homo sapiens) (UniProt P36888); assay: Inhibition of FLT3 (unknown origin) at 1 uM by KINOMEscanning assay relative to control; values are per cent of control
[7] = target: Tyrosine-protein kinase JAK1 (Homo sapiens) (UniProt P23458); assay: Inhibition of JAK1 (unknown origin) at 1 uM by KINOMEscanning assay relative to control; values are per cent of control
[8] = target: Tyrosine-protein kinase JAK2 (Homo sapiens) (UniProt O60674); assay: Inhibition of JAK2 (unknown origin) at 1 uM by KINOMEscanning assay relative to control; values are per cent of control
[9] = target: Dual specificity mitogen-activated protein kinase kinase 1 (Homo sapiens) (UniProt Q02750); assay: Inhibition of MEK1 (unknown origin) at 1 uM by KINOMEscanning assay relative to control; values are per cent of control
[10] = target: Serine/threonine-protein kinase pim-1 (Homo sapiens) (UniProt P11309); assay: Inhibition of PIM1 (unknown origin) at 1 uM by KINOMEscanning assay relative to control; values are per cent of control
[11] = target: Serine/threonine-protein kinase PLK1 (Homo sapiens) (UniProt P53350); assay: Inhibition of PLK1 (unknown origin) at 1 uM by KINOMEscanning assay relative to control; values are per cent of control
[12] = target: T1, Aurora kinase A (Homo sapiens) (UniProt O14965); assay: Inhibition of AURKA (unknown origin) at 1 uM by KINOMEscanning assay relative to control; values are per cent of control
T1 sequence (whole entry): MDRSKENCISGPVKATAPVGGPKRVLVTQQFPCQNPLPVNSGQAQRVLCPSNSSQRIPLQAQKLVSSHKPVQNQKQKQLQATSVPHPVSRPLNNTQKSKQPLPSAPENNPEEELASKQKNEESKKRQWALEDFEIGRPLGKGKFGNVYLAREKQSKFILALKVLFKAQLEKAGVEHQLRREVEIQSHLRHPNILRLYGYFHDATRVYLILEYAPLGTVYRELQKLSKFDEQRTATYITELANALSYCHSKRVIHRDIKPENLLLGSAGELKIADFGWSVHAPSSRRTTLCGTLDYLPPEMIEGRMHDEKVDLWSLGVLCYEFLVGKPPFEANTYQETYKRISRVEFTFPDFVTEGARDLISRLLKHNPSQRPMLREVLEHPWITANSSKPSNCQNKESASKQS

[13] = target: T2, Inhibitor of nuclear factor kappa-B kinase subunit beta (Homo sapiens) (UniProt O14920); assay: Inhibition of IKKbeta (unknown origin) at 1 uM by KINOMEscanning assay relative to control; values are per cent of control
T2 sequence (whole entry): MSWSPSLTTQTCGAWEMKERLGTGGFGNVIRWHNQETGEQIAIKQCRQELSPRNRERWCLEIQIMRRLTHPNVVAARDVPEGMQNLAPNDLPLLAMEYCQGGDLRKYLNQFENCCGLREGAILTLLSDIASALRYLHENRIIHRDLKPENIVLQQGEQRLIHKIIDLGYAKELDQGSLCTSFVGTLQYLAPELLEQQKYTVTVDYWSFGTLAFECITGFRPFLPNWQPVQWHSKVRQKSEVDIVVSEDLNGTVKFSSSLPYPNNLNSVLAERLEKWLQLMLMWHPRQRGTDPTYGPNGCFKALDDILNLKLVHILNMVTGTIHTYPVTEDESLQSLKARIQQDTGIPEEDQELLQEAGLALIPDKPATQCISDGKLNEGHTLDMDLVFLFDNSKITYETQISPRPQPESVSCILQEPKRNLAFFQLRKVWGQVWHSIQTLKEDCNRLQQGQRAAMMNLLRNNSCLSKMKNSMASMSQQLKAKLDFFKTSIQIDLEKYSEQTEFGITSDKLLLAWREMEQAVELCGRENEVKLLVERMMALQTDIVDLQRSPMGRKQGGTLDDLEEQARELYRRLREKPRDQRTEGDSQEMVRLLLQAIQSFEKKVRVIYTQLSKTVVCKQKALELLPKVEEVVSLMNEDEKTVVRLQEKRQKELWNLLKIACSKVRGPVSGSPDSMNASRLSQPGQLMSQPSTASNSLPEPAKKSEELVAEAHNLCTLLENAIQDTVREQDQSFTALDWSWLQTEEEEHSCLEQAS

[14] = target: Phosphatidylinositol 4,5-bisphosphate 3-kinase catalytic subunit beta isoform (Homo sapiens) (UniProt P42338); assay: Inhibition of PI3Kbeta (unknown origin) at 1 uM by KINOMEscanning assay relative to control; values are per cent of control
[15] = target: Phosphatidylinositol 4,5-bisphosphate 3-kinase catalytic subunit alpha isoform (Homo sapiens, UniProt P42336); assay: Inhibition of PI3Kalpha (unknown origin) at 1 uM by KINOMEscanning assay relative to control; values are per cent of control
[16] = tested on: Tyrosine-protein kinase ABL1 (Homo sapiens), P00519 [T315I]; assay: Inhibition of ABL T315I mutant (unknown origin) at 1 uM by KINOMEscanning assay relative to control; values are per cent of control
[17] = tested on: Mast/stem cell growth factor receptor Kit (Homo sapiens), P10721 [D816H]; assay: Inhibition of c-KIT D816H mutant (unknown origin) at 1 uM by KINOMEscanning assay relative to control; values are per cent of control
Sequence of Mast/stem cell growth factor receptor Kit (Homo sapiens), P10721 [D816H] (P10721 whole entry D816H): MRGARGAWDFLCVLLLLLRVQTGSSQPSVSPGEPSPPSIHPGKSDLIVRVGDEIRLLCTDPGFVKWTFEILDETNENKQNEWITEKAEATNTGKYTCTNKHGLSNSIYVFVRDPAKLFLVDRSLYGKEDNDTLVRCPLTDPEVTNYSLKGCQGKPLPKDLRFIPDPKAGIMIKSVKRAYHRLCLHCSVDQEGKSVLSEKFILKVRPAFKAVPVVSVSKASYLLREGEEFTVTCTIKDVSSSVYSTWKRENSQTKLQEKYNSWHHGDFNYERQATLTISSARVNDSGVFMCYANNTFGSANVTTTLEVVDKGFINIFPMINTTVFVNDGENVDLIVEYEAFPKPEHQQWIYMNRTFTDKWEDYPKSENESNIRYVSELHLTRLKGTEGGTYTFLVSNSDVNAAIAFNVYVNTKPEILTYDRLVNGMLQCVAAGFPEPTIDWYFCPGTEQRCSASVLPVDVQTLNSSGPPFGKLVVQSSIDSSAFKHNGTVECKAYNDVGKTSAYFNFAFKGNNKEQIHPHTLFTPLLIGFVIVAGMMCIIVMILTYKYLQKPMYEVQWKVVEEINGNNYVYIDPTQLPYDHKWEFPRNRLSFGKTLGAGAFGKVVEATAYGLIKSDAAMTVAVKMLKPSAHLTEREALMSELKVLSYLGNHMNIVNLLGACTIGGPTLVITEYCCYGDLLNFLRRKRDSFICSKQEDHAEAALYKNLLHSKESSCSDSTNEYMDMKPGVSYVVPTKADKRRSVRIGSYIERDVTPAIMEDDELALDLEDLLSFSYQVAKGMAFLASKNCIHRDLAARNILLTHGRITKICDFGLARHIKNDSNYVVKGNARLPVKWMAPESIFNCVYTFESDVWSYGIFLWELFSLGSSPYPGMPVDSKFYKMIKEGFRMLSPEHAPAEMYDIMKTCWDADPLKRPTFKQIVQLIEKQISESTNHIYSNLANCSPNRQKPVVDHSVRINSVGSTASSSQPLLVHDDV

Sequence of Dual specificity mitogen-activated protein kinase kinase 1 (Homo sapiens) (Q02750 whole entry): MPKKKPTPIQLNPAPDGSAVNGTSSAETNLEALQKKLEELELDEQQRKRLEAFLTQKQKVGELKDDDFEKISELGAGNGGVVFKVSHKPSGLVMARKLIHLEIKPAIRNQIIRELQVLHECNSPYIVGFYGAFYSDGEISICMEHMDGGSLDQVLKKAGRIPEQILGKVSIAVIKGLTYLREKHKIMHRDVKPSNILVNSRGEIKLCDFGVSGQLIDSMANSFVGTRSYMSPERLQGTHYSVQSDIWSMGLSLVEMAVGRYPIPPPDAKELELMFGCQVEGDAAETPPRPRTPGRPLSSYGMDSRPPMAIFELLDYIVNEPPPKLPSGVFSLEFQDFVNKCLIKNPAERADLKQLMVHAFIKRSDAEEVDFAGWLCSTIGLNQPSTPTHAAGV
Sequence of Phosphatidylinositol 4,5-bisphosphate 3-kinase catalytic subunit beta isoform (Homo sapiens) (P42338 whole entry, looked up, canonical isoform): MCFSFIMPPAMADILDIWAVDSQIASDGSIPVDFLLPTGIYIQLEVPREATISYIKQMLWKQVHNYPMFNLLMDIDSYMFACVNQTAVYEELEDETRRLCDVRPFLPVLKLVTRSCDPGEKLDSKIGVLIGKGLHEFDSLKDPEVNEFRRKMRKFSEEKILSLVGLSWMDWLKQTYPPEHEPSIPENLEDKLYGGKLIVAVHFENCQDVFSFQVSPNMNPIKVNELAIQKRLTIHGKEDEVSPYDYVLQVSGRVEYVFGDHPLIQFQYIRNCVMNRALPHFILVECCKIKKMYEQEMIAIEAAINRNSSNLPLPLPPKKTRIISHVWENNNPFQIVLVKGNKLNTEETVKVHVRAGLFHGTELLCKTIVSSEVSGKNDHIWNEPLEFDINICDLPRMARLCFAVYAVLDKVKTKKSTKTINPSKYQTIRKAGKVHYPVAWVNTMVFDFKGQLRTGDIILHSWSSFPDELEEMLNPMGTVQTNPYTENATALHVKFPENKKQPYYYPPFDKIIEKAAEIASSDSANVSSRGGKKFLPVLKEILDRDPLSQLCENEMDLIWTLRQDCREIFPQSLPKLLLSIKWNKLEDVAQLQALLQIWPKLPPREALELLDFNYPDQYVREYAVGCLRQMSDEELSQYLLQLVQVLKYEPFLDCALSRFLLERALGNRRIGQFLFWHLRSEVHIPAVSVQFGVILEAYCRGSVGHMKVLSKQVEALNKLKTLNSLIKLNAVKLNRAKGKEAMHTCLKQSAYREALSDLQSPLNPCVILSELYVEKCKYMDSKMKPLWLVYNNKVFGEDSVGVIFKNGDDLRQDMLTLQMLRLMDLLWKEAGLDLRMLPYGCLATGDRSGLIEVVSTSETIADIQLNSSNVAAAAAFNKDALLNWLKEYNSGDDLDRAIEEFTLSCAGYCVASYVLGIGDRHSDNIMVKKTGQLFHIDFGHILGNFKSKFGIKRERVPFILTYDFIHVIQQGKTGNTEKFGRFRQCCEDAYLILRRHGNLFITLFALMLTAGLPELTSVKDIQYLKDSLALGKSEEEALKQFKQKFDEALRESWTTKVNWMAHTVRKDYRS
Sequence of Tyrosine-protein kinase JAK2 (Homo sapiens) (O60674 whole entry): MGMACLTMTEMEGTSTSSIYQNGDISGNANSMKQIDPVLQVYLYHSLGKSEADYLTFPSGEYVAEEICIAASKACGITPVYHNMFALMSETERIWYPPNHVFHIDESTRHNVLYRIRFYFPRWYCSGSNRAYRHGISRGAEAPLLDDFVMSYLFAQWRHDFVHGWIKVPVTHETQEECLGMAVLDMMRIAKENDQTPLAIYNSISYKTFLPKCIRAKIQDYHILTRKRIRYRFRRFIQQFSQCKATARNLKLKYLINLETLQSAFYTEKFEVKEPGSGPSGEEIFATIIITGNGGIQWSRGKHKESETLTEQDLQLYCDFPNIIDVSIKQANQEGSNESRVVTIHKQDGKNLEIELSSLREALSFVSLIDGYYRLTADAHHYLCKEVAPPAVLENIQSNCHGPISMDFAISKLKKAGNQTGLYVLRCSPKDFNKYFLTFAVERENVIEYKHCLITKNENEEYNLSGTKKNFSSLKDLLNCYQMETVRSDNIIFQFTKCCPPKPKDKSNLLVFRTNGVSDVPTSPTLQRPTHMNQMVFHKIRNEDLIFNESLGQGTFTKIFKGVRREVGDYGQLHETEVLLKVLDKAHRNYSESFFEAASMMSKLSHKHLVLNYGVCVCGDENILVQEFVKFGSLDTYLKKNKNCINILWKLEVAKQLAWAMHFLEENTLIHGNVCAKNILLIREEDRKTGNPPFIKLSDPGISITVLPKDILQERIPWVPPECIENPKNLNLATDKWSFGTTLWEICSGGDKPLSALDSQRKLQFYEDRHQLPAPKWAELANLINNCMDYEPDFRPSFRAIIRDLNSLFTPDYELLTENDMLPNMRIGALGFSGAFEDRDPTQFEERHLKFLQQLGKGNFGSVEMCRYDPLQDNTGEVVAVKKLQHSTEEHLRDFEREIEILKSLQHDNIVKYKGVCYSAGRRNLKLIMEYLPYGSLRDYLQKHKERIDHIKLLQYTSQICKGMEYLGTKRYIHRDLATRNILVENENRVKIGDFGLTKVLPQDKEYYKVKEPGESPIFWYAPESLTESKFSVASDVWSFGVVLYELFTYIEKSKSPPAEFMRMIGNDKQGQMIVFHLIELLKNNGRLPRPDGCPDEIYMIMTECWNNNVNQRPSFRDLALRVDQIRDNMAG
Sequence of Serine/threonine-protein kinase PLK1 (Homo sapiens) (P53350 whole entry): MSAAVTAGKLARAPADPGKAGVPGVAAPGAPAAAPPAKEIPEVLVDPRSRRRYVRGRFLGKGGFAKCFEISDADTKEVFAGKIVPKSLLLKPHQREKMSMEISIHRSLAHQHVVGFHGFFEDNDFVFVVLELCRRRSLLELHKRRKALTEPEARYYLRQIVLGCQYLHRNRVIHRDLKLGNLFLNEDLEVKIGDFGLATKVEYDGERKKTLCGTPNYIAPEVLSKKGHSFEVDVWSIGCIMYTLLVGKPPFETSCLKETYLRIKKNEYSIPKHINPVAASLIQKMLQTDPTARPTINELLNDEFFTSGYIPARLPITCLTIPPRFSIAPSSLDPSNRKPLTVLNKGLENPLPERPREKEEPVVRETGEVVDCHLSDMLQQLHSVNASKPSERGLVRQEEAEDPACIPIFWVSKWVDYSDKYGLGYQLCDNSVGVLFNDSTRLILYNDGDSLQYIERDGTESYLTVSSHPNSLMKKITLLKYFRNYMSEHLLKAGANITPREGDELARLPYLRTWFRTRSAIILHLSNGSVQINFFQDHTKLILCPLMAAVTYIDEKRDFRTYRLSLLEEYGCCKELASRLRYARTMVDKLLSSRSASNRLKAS
Sequence of Mast/stem cell growth factor receptor Kit (P10721 whole entry): as the sequence (P10721 whole entry D816H) above, with H816D counted along it
Sequence of RAC-beta serine/threonine-protein kinase (Homo sapiens) (P31751 whole entry): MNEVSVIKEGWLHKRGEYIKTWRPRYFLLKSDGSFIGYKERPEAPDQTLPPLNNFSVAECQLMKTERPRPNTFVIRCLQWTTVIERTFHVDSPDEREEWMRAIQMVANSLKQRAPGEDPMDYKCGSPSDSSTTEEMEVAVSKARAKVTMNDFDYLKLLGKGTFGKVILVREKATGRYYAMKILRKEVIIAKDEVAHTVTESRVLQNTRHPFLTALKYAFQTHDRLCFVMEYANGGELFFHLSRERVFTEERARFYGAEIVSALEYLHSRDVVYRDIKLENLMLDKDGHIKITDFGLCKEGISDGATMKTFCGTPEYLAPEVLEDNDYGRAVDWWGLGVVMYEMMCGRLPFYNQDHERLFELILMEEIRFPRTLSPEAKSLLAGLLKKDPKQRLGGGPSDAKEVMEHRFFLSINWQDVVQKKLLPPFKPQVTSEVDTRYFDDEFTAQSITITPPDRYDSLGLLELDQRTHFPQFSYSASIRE
Sequence of Serine/threonine-protein kinase pim-1 (Homo sapiens) (P11309 whole entry, looked up): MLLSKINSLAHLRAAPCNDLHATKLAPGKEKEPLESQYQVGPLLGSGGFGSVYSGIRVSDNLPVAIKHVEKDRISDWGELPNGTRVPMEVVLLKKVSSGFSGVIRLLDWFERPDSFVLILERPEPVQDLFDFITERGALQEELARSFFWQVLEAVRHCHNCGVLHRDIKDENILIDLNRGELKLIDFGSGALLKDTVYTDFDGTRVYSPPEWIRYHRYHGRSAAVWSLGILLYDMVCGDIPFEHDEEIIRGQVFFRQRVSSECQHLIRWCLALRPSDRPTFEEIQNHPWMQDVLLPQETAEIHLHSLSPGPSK

Structure (SMILES) | IC50 [1] [nM] | inhibition [2] | residual activity [3] [%] | residual activity [4] [%] | residual activity [5] [%] | residual activity [6] [%] | residual activity [7] [%] | residual activity [8] [%] | residual activity [9] [%] | residual activity [10] [%] | residual activity [11] [%] | residual activity [12] [%] | residual activity [13] [%] | residual activity [14] [%] | residual activity [15] [%] | residual activity [16] [%] | residual activity [17] [%]
COc1ccc(-c2c[nH]c3ncc(-c4cc(OC)c(OC)c(OC)c4)cc23)cc1OC | 910 | Active | 40 | 92 | 100 | 1.6 | 92 | 48 | 78 | 71 | 99 | 25 | 69 | 94 | 75 | 48 | 25
COc1ccc(-c2cnc3[nH]cc(-c4ccc(OC)c(OC)c4)c3c2)cc1N | 870 | Active | 51 | 93 | 100 | 18 | 93 | 46 | 76 | 71 | 84 | 17 | 31 | 93 | 71 | 54 | 51
COc1cc(-c2c[nH]c3ncc(-c4cccc(N)c4)cc23)cc(OC)c1OC | 810 | Active | 33 | 92 | 100 | 25 | 71 | 78 | 85 | 88 | 100 | 8.9 | 22 | 87 | 71 | 47 | 85
COc1ccc(-c2cnc3[nH]cc(-c4ccc(OC)c(OC)c4)c3c2)cc1OC | 760 | Active | 43 | 88 | 100 | 2.2 | 100 | 49 | 74 | 68 | 98 | 13 | 12 | 100 | 66 | 51 | 16
COc1ccc(-c2c[nH]c3ncc(-c4ccc(C(=O)N5CCOCC5)c(N)c4)cc23)cc1OC | 2010 | – | 76 | 88 | 97 | 7 | 100 | 3.2 | 59 | 27 | 84 | 0.85 | 0.75 | 95 | 100 | 17 | 25
